This note sets out measurements from ChEMBL document CHEMBL2146363, “Allylic thiocyanates as a new class of antitubercular agents” (Bioorg Med Chem Lett, 2012).

Assay [1] concerns Mycobacterium tuberculosis. Description: Antitubercular activity against Mycobacterium tuberculosis H37Rv in GAS medium after 4 days by microplate alamar blue assay. The settings on record: 96 h. In kind it is functional. In outline: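 Replicating M. tuberculosis H37Rv grown in GAS (glycerol–alanine–salts) medium. MIC determined by microplate Alamar Blue assay (MABA).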
Assay [2] concerns Mycobacterium tuberculosis. Description: Antitubercular activity against Mycobacterium tuberculosis H37Rv in 7H12 medium after 4 days by microplate alamar blue assay. The assay is classed as functional. The following applies: 96 h. A digest of the protocol: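 Replicating M. tuberculosis H37Rv tested in Middlebrook 7H12 medium, which lacks glycerol and uses palmitic acid as carbon source. MIC read by microplate Alamar Blue assay (MABA).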

Assay [3] has as its system Mycobacterium tuberculosis. Description: Antitubercular activity against Mycobacterium tuberculosis H37Rv in 7H12 medium incubated for 10 days in anaerobic condition followed by incubation for 48 hrs in aerobic condition by low oxygen recovery assay. In kind it is functional. A digest of the protocol: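 Non-replicating M. tuberculosis H37Rv tested in 7H12 medium (palmitic acid carbon source, no glycerol) under low-oxygen conditions by the low-oxygen-recovery assay (LORA), which models persistence or latency. Read-out is MIC.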

The test system of assay [4] is Vero. The experiment in a line: Cytotoxicity against african green monkey Vero cells after 72 hrs by MTS assay. The assay is classed as cell-based. The following applies: Chlorocebus sabaeus. In outline: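 African green monkey kidney VERO cell line; toxicity read as half-maximal inhibitory concentration (IC50). Each reported value is the average of three individual measurements, rounded to the nearest dilution.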

A short description of assay [5]: Selectivity ratio of IC50 for african green monkey Vero cells to MIC for Mycobacterium tuberculosis H37Rv in GAS medium. The assay is classed as functional.

By MIC is commonly meant the lowest concentration found to suppress growth. As a reminder, the IC50 is the concentration at which inhibition is half-maximal.

In brackets after ≈: the same amount, converted by molar mass.

For `COC(=O)/C(=C/c1ccc([N+](=O)[O-])cc1)CSC(=N)Nc1ccccc1`, the MIC in assay [1] was 4 µM (≈ 1.49 µg/mL); in assay [2], above 32 µM; in assay [3], above 64 µM. The IC50 in assay [4] is above 64 µM.
Consider `COC(=O)/C(=C/c1ccc(F)cc1)CSC(=N)Nc1ccccc1`, for which 8 µM (≈ 2.76 µg/mL) was the least that counted as inhibitory in assay [1] (MIC).
With `COC(=O)/C(=C/c1ccc(Cl)cc1)CSC#N`, the MIC in assay [1] was 0.25 µM (≈ 0.0669 µg/mL); in assay [2] it was 8 µM (≈ 2.14 µg/mL); in assay [3] it was 8 µM (≈ 2.14 µg/mL). The molecule further registered an IC50 in assay [4] of 16 µM.
In the case of `COC(=O)/C(=C/c1ccccc1Cl)CSC(=N)N`, the MIC in assay [1] was above 128 µM.
`COC(=O)/C(=C/c1ccc(OC)cc1)CN=[N+]=[N-]` displayed a minimum inhibitory concentration (MIC) in assay [1] above 128 µM.
`COC(=O)/C(=C/c1ccccc1)CN=[N+]=[N-]` returned an MIC in assay [1] above 128 µM.
On to `COC(=O)/C(=C/c1ccc2c(c1)OCO2)CN=[N+]=[N-]`, for which the MIC in assay [1] turned out to be 64 µM (≈ 16.7 µg/mL).
For the molecule `COC(=O)/C(=C/c1cccc([N+](=O)[O-])c1)CSC(=N)Nc1ccccc1`, 16 µM (≈ 5.94 µg/mL) was the least that counted as inhibitory in assay [1] (MIC).
On to `COC(=O)/C(=C/c1ccc2ccccc2c1)CN=[N+]=[N-]`, for which the MIC in assay [1] is above 128 µM.
In turn, `COC(=O)/C(=C/c1ccc(Cl)cc1)CN=[N+]=[N-]` gave an MIC in assay [1] above 128 µM.
Regarding `COC(=O)/C(=C/c1ccc(Br)cc1)CSC#N`, the MIC in assay [1] came out at 0.25 µM (≈ 0.078 µg/mL); in assay [2], 16 µM (≈ 5 µg/mL); in assay [3], 16 µM (≈ 5 µg/mL). In assay [4], this molecule registered a half-inhibitory concentration (IC50) of 32 µM. The Selectivity ratio in assay [5] is listed as above 100.
The molecule `COC(=O)/C(=C/c1ccc([N+](=O)[O-])cc1)CSC#N` had an MIC in assay [1] above 128 µM.
Consider `COC(=O)/C(=C/c1ccccc1Cl)CS/C(=N\C(C)=O)NC(C)=O`, for which the minimal inhibitory concentration (MIC) in assay [1] is 32 µM (≈ 11.8 µg/mL).
In the case of `COC(=O)/C(=C/C=C/c1ccccc1)CN=[N+]=[N-]`, in assay [1], 64 µM (≈ 15.6 µg/mL) was the least that counted as inhibitory (MIC).
`COC(=O)/C(=C/c1ccccc1[N+](=O)[O-])CSC#N` returned an MIC in assay [1] of 8 µM (≈ 2.23 µg/mL).
On to `COC(=O)/C(=C/c1ccccc1[N+](=O)[O-])CN=[N+]=[N-]`, for which the lowest concentration to inhibit growth in assay [1] (MIC) was 64 µM (≈ 16.8 µg/mL).
As for `COC(=O)/C(=C/C=C/c1ccccc1)CSC#N`, the MIC in assay [1] was above 128 µM.
With `COC(=O)/C(=C/c1ccc([N+](=O)[O-])cc1)CN=[N+]=[N-]`, the MIC in assay [1] is 4 µM (≈ 1.05 µg/mL); in assay [2] it was above 32 µM; in assay [3], 16 µM (≈ 4.2 µg/mL). The molecule also showed a 50% inhibitory concentration (IC50) in assay [4] above 64 µM.
With `COC(=O)/C(=C/c1ccc2ccccc2c1)CSC#N`, the results for the MIC in assay [1], in assay [2] and in assay [3] were 0.25 µM (≈ 0.0708 µg/mL), 32 µM (≈ 9.07 µg/mL) and 16 µM (≈ 4.53 µg/mL), respectively. In assay [4], it took 32 µM to reach half-maximal inhibition (IC50). In assay [5], the Selectivity ratio is above 100.
Regarding `COC(=O)/C(=C/c1ccc([N+](=O)[O-])cc1)CSC(=N)N`, the minimum inhibitory concentration (MIC) was 8 µM (≈ 2.36 µg/mL) in assay [1] and 64 µM (≈ 18.9 µg/mL) in assay [2].
`COC(=O)/C(=C/c1ccccc1)CSC(=N)N` had an MIC in assay [1] of 64 µM (≈ 16 µg/mL).
In assay [1], `COC(=O)/C(=C/c1ccccc1)CSC(=N)Nc1ccccc1` gave an MIC of 16 µM (≈ 5.22 µg/mL).
In assay [1], `COC(=O)/C(=C/c1ccc(Cl)cc1)CSC(=N)Nc1ccccc1` registered an MIC of 8 µM (≈ 2.89 µg/mL).
On to `COC(=O)/C(=C/c1ccc(C)cc1)CSC#N`, for which the values for the minimal inhibitory concentration (MIC) in assay [1], in assay [2] and in assay [3] were 0.5 µM (≈ 0.124 µg/mL), 8 µM (≈ 1.98 µg/mL) and 16 µM (≈ 3.96 µg/mL), respectively. Moreover, in assay [4], half-maximal inhibition (IC50) was put at 32 µM.
As to `COC(=O)/C(=C/c1ccc(F)cc1)CSC#N`, the values for the MIC in assay [1], in assay [2] and in assay [3] were 0.5 µM (≈ 0.126 µg/mL), 16 µM (≈ 4.02 µg/mL) and 16 µM (≈ 4.02 µg/mL), respectively. Besides, the IC50 in assay [4] was 32 µM.
For the molecule `COC(=O)/C(=C/c1ccc(C)cc1)CSC(=N)Nc1ccccc1`, the MIC in assay [1] turned out to be 16 µM (≈ 5.45 µg/mL).
With `COC(=O)/C(=C/c1ccccc1[N+](=O)[O-])CSC(=N)Nc1ccccc1`, in assay [1], the MIC came to 16 µM (≈ 5.94 µg/mL).
`COC(=O)/C(=C/c1ccc2c(c1)OCO2)CSC(=N)N`: the MIC in assay [1] was above 128 µM.
Take `COC(=O)/C(=C/c1ccccc1)CSC#N`: the MIC in assay [1] was 1 µM (≈ 0.233 µg/mL).
Consider `COC(=O)/C(=C/c1ccc(Cl)cc1Cl)CSC#N`, for which the MIC in assay [1] is above 128 µM.
`COC(=O)/C(=C/c1ccccc1)CS/C(=N\C(C)=O)NC(C)=O`: inhibition of growth in assay [1] (MIC) required 32 µM (≈ 10.7 µg/mL).
With `COC(=O)/C(=C/c1ccccc1Cl)CN=[N+]=[N-]`, in assay [1], the MIC was above 128 µM.
For the molecule `COC(=O)/C(=C/c1ccccc1Br)CSC#N`, the MIC in assay [1] turned out to be 0.25 µM (≈ 0.078 µg/mL); in assay [2] it was 8 µM (≈ 2.5 µg/mL); in assay [3], 4 µM (≈ 1.25 µg/mL). In assay [4], this molecule came in with an IC50 of 32 µM. Moreover, in assay [5], the Selectivity ratio is listed as above 100.
Molecule `COC(=O)/C(=C/c1ccc(Cl)cc1Cl)CN=[N+]=[N-]` gave a minimal inhibitory concentration (MIC) in assay [1] above 128 µM.
`COC(=O)/C(=C/c1ccc2c(c1)OCO2)CSC(=N)Nc1ccccc1` had an MIC in assay [1] of 16 µM (≈ 5.93 µg/mL).
`COC(=O)/C(=C/c1ccc(OC)cc1)CSC(=N)Nc1ccccc1` showed an MIC in assay [1] of 16 µM (≈ 5.7 µg/mL).
In assay [1], `COC(=O)/C(=C/c1ccc(OC)cc1)CSC(=N)N` yielded an MIC of 32 µM (≈ 8.97 µg/mL).
Still for that read-out and setting: as for `COC(=O)/C(=C/c1ccccc1Cl)CSC#N`, the figure is above 128 µM.
On to `COC(=O)/C(=C/c1ccc2c(c1)OCO2)CSC#N`, for which the minimum inhibitory concentration (MIC) in assay [1] is above 128 µM.
As for `COC(=O)/C(=C/c1ccc(OC)c(OC)c1)CSC#N`, the MIC in assay [1] was 16 µM (≈ 4.69 µg/mL).
With `COC(=O)/C(=C/c1ccc(OC)cc1)CSC#N`, in assay [1], the MIC came to 16 µM (≈ 4.21 µg/mL).
